# The list is not random: actives were taken first. Their share in the collection is about 2%.
# PfM18AAP inh – blocks P. falciparum M18 aspartyl aminopeptidase; inhibition, % at 7.35 µM; AID 1822; recombinant PfM18AAP, H-Glu-NHMec fluorogenic cleavage; actives 1.2% (n = 290,000);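 active = inhibition above the campaign mean inhibition over all tested compounds plus 3 SD, cut at about 28% in these data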;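 also: 0% = plate median of test compound wells and 100% = 2 mM ZnCl2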
# Lipid droplet – modulators of hepatic lipid droplet formation; AML12 mouse hepatocytes, oleate lipid droplets, BODIPY imaging; inhibition, % at 6.5 µM; actives 0.4% (n = 240,000); AID 1656;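 active = lipid droplet intensity inhibited by at least 50%, with more than 500 cells counted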
#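 Material: mouse AML12 hepatocyte cell line, fixed after treatment; Timing: compound with oleate, overnight; Technique: high-content imaging of BODIPY-stained droplets and DAPI nuclei; Probe or stimulus: oleate, 100 µM final; Dosing: compound at 6.5 µM only.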
# TNF death inh – inhibitors of TNF-alpha induced necroptosis in Jurkat FADD-/- cells; Jurkat FADD-/- TNF necroptosis rescue, ATP luminescence, 24 h; 0 = TNF only, 100 = no-TNF cells; activation (protection from cell death), % at 10 µM; actives 0.068% (n = 220,000);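 active = activation, meaning protection from cell death, of at least 50% relative to plate controls; inactive = activation below 50%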;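 also: necroptosis triggered by 40 ng/mL TNF-alpha added together with compound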
# RBBP9 inh – blocks human serine hydrolase RBBP9; actives 0.2% (n = 220,000); AID 1515; O75884; recombinant RBBP9, FP-Rh probe fluorescence polarization; inhibition, % at 7.94 µM;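 active = inhibition above the campaign mean of all tested compounds plus 3 SD, cut at about 14% in these data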;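 also: plate controls were DMSO wells with RBBP9 for no effect and wells lacking RBBP9 protein for full effect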
# Target sequence (O75884 whole entry, looked up): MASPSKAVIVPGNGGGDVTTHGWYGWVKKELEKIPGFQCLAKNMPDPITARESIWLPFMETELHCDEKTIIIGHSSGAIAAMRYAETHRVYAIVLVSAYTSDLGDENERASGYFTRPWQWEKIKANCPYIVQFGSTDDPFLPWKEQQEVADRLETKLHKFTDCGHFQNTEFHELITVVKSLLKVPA
#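 System: RBBP9 protein / Buffer or medium: Tris/NaCl buffer pH 8.0 with 0.1% Pluronic / Probe or stimulus: Serine-hydrolase probe FP-Rh, 375 nM pre-mixing / Dosing: 7.94 µM single dose, 0.794% DMSO / Times: enzyme-compound preincubation 30 min, then probe labeling 45 min, 25 °C / Technique: fluorescence polarization (mP), excitation 525 nm, emission 598 nm / Replication: singlicate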
# L929 necroptosis – L929 zVAD cell death inhibition | L929 zVAD necroptosis rescue, ATP luminescence, 24 h; with zVAD 60 µM | viability rescue, % at 10 µM | actives 0.38% (n = 220,000) | AID 1377;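 active = activation, scaled between plate controls, above about 75%, limit read from the data; inactive = activation under that limit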;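 also: 0% = zVAD with DMSO and 100% = DMSO alone without zVAD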
# TbHK1 inh – T. brucei hexokinase 1 inhibition. recombinant TbHK1, G6PDH-coupled NADH A340. inhibition, % at 10 µM. actives 0.11% (n = 220,000);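 active = inhibition of 50% or more in the single-dose primary screen; inactive = inhibition below 50%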
# zVAD necrop conf – confirmed blocker of zVAD induced death in L929 cells | actives 16% (n = 760) | shares compounds with L929 necroptosis | AID 463117 | L929 zVAD-induced necroptosis rescue, ATP luminescence, 24 h | activation (protection from necroptosis), % at 10 µM;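 active = mean protection from necroptosis of at least 50% over duplicate tests; inactive = mean protection below 50%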;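 also: 0% = cells with zVAD alone and 100% = vehicle cells without zVAD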
# An asterisk follows results filed as active; / = no result shown; ! = not confirmed by another sample.
SMILES,PfM18AAP inh,Lipid droplet,TNF death inh,RBBP9 inh,L929 necroptosis,TbHK1 inh,zVAD necrop conf
COCC(=O)n1nc(-c2ccccc2)nc1NCc1ccccc1,-7.7,2.2,4.7,-7.1,86.3*,-4.1,0.6
CC(C)c1ccc(C2NC(=S)NC3=C2C(=O)CC(C)(C)C3)cc1 (stereo unspecified),-1.7,-10.9,0.4,-8.4,1.8,-4.0,/
S=C(Sc1ccc(Cl)cc1)Sc1ccc(Cl)cc1,0.6,8.6,-28.2,-2.7,76.2*,-6.5,1.4
COC(=O)c1cc(S(=O)(=O)C(C)C)c(S(C)=O)s1 (stereo unspecified),-1.5,-28.5,1.9,2.1,76.8*,-12.6,11.0
CC(C)(C)c1ccc(C(=O)Nn2cnnc2)cc1,13.0,12.5,/,/,/,/,/
CC(=O)Nc1cc(-c2ccc(Cl)cc2)[nH]n1,-4.6,-14.7,0.3,-1.4,87.4*,-10.3,37.4
COc1ccc(/C=C(\C#N)C(=O)c2cccn2C)cc1,3.8,/,/,/,/,/,/
COc1ccc(/C=N/Nc2cc(OC)ncn2)cc1,-10.9,12.1,5.5,-9.6,78.0*,-38.2,28.4
O=C(/C=C/c1ccc2ccccc2n1)N1CCN(S(=O)(=O)c2ccccc2F)CC1,1.5,15.7,1.8,-0.5,83.7*,-20.8,4.7
CCC(=O)Nc1cc(C(=O)O)ccc1Sc1ccc(Cl)cc1,0.7,-7.6,-0.3,-7.2,1.1,1.3,/
COc1ccc2nc(NC(=O)C3CCN(S(=O)(=O)c4cccnc4)CC3)sc2c1,-7.6,/,0.0,-0.1,88.0*,-9.5,4.9
O=C(COCc1cc(-c2ccc3c(c2)OCO3)on1)N1CCN(c2ccccc2)CC1,-3.1,-0.6,/,/,/,/,/
CC1(C)CC(=O)C=C(NNC(=O)OC(C)(C)C)C1,-1.8,3.7,-0.3,4.5,2.1,-14.2,/
Cc1nn(-c2ccccc2)c(C)c1-c1cc(C(=O)N/N=C/c2cccnc2)[nH]n1,-1.7,-16.5,-0.2,-3.0,75.4*,-6.7,3.2
CC1CCCCC1NC(=O)C1CCC(CNc2c(N3CCCCC3)c(=O)c2=O)CC1 (stereo unspecified),2.1,12.3,3.0,-8.7,0.8,-7.1,/
CCOc1ccc2nc(NC(=O)C3CCN(S(=O)(=O)c4cnc[nH]4)CC3)sc2c1,-5.3,/,-0.1,-8.9,83.2*,3.2,10.4
CNS(=O)(=O)c1ccc(CCC(=O)N2CCN(c3ccccc3OC)CC2)cc1,5.8,-0.7,/,/,/,/,/
Cc1cc(C(=O)COc2cccc(-n3cnnn3)c2)c(C)n1-c1ccccc1,3.9,/,-6.8,-6.2,81.0*,-8.5,35.7
CCn1c(SCc2ccc(C(=O)Nc3nccs3)cc2)nnc1-c1ccc(NC(C)=O)cc1,2.7,/,12.8,-7.2,0.6,-2.0,/
CC(=O)OC1c2ccccc2C(=O)N1Cc1ccccc1 (stereo unspecified),2.5,/,1.2,-1.9,1.0,-9.5,/
C=CCN=C(NC#N)SCC(=O)c1cccc(OC)c1,9.5,/,2.0,3.8,0.1,-26.3,/
COc1cc(/C=N/Nc2nc3ccccc3[nH]2)cc(OC)c1O,23.4,-4.2,15.9,11.1,86.7*,-37.1,2.9
COc1ccc(CCNC(=O)C(=O)Nc2nccs2)cc1OC,2.3,13.9,-1.5,-8.5,-0.3,-3.4,/
CC(C)c1ccc(NC(=O)N2CCc3ccccc3C2)cc1,-0.5,-30.1,3.9,-0.2,75.8*,0.1,1.5
Clc1ccc(C2Nc3cccc4cccc(c34)N2)cc1,12.2,-10.5,/,/,/,/,/
SMILES,PfM18AAP inh,Lipid droplet,TNF death inh,RBBP9 inh,L929 necroptosis,TbHK1 inh,zVAD necrop conf
Clc1ccc(/C=N/Nc2ccccn2)cc1,-7.5,-78.7,18.1,-8.6,80.7*,-30.8,44.6
O=C(Nc1ccccc1)Nc1ccccn1,3.0,-2.9,1.4,-10.6,76.6*!,-2.5,2.5
O=[N+]([O-])c1ncn(Cc2ccccc2Cl)n1,1.5,18.0,83.2*,-3.3,87.9*,-7.4,19.6
Cc1ccc2c(c1)NCC(C(=O)NCc1ccccc1)O2 (stereo unspecified),4.7,-6.9,2.2,-7.0,/,0.3,/
CC(C)Sc1nc2c(c(=O)[nH]c(=O)n2C)n1Cc1ccc(Cl)cc1,4.1,/,-3.8,-1.0,1.5,2.1,/
COc1ccc(-n2cnc3ccccc32)cc1,-5.6,-3.8,0.3,5.3,80.3*,-6.5,38.3
O=C(NCc1cc2ccccc2[nH]1)C1CCC(=O)N(CCCN2CCCC2=O)C1 (stereo unspecified),3.9,-3.4,/,/,/,/,/
Cc1ccc(N=Nc2c(N)[nH]n3c(=O)cc(C)nc23)cc1,31.2*,/,1.6,8.1,76.5*,-6.3,0.1
